Assay [1] deals with BAEC. The experiment in a line: Antiangiogenesis activity in bovine BAEC cells assessed as inhibition of tube formation on Matrigel at 0.2 mM. The class given is functional, cell-based. The conditions noted are these: Bos taurus. In a few lines: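 BAECs pretreated with compound (0.2 mM) 24 h, harvested, 3 × 10⁴ cells/0.1 ml in RPMI 1640 with 10 ng/mL bFGF plus 0.2 mM compound (controls bFGF only), layered on growth factor–reduced Matrigel polymerized 1 h at 37 °C; 8 h at 37 °C, 5% CO₂. Tubes counted in at least five microscope fields, averaged per field; repeated at least twice.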

A short description of assay [2]: (§1) Growth inhibition of bovine BAEC by MTT assay. The class given is functional, cell-based. The conditions noted are these: Bos taurus. In a few lines:
(§2)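 BAECs in RPMI 1640 with 10% heat-inactivated FBS, 3 × 10³ cells/well, seeded overnight, then exposed to compounds (10⁻⁶–10⁻³ M) for 48 h at 37 °C, 5% CO₂. MTT added to 0.5 mg/mL final, 3 h at 37 °C; formazan dissolved in DMSO, absorbance at 570 nm. Quadruplicate wells, experiments repeated at least twice; IC₅₀ determined.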
For orientation: Tetrazolium assays rely on reduction of a dye to a coloured formazan, in cell work by metabolically active cells.

For the next assay, the target named is T1, Alpha-glucosidase (Geobacillus stearothermophilus, UniProt P94451).
T1 sequence (P94451 whole entry): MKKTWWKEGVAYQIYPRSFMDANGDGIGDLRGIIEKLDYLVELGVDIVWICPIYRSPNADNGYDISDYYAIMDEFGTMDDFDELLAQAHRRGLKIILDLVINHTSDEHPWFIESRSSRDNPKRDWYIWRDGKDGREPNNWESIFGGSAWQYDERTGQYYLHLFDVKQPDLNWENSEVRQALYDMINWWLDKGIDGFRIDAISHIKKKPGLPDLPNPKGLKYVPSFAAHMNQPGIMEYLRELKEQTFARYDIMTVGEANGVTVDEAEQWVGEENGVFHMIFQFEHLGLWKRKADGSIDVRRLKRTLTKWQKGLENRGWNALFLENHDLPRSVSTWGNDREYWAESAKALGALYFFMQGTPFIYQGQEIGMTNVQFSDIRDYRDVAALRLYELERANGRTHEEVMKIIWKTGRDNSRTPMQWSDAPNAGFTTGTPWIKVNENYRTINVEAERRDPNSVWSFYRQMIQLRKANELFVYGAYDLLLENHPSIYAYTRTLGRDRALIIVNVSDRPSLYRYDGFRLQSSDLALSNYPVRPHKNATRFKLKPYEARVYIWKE
The experiment in a line: (§3) Inhibition of alpha glucosidase from bacillus stearothermophilus.

For assay [3], the system named is BAEC. Described as §1. The class given is functional, cell-based. As to conditions: Bos taurus. In short, it runs like this: as §2
In assay [4] the target is Methionine aminopeptidase 2 (Homo sapiens) (UniProt P50579). Briefly: Inhibition of MetAP2.
The target of assay [5] is T2, Alpha-glucosidase (Geobacillus stearothermophilus) (UniProt P94451).
T2 sequence (whole entry): T1 sequence (P94451 whole entry)
The description is as §3.

The source made the active and inactive calls. The rule behind the calls is not given here.

In general, IC50 refers to the concentration needed to halve the response being measured. Lower therefore signals inhibition by little substance.

Methionine aminopeptidase 2 (Homo sapiens), sequence (P50579 2-478 limits assumed): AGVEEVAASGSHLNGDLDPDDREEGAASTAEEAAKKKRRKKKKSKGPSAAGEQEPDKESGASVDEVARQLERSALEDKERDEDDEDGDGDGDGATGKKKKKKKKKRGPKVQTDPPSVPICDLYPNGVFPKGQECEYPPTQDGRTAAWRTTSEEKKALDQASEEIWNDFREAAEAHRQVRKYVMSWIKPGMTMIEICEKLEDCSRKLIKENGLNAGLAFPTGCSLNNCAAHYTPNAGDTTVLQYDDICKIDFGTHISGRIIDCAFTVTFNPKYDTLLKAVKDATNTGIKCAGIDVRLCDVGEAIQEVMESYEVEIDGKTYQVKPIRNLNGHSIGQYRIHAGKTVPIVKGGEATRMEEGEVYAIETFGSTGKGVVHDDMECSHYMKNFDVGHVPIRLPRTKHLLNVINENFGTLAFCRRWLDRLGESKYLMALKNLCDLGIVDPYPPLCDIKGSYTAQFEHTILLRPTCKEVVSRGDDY

On to `OC[C@@H]1[C@@H](O)[C@H](O)[C@@H](O)CN1CCCCCCOc1cccc(-c2cnn[nH]2)c1`, for which, in the assay on BAEC [1], the outcome was inactive. For the same compound, the figures for the IC50 (in assay [2]; on Alpha-glucosidase) were 610 µM and 2.41 µM, respectively.
Take `OC[C@@H]1[C@@H](O)[C@H](O)[C@@H](O)CN1CCCCCCCCOc1cccc(-c2cnn[nH]2)c1`: the half-maximal inhibitory concentration (IC50) in assay [2] worked out at 105 µM; at Alpha-glucosidase, 1.15 µM.
As to `OC[C@@H]1[C@@H](O)[C@H](O)[C@@H](O)CN1CCCCOc1cccc(-c2cnn[nH]2)c1`, in the assay with BAEC [1], the outcome was inactive. Also, the IC50 turned out to be 797 µM in assay [2] and 6.07 µM on Alpha-glucosidase.
As for `OC[C@H]1NC[C@H](O)[C@@H](O)[C@@H]1O`, the result with BAEC [3] was inactive.
For the compound `COc1cccc(-c2cnn[nH]2)c1`, 347 µM corresponded to half-maximal inhibition in assay [2] (IC50). Besides, the outcome in assay [4] was Active. Further, the outcome in assay [5] was inactive.
